ChEMBL document CHEMBL3860038, “Discovery of (R,E)-N-(7-Chloro-1-(1-[4-(dimethylamino)but-2-enoyl]azepan-3-yl)-1H-benzo[d]imidazol-2-yl)-2-methylisonicotinamide (EGF816), a Novel, Potent, and WT Sparing Covalent Inhibitor of Oncogenic (L858R, ex19del) and Resistant (T790M) EGFR Mutants for the Treatment of EGFR Mutant …” (J Med Chem, 2016)

Tests used:
[1] = molecular target: Epidermal growth factor receptor (Homo sapiens, UniProt P00533); assay: Inhibition of wild type EGFR phosphorylation in human HaCaT cells incubated for 3 hrs by ELISA method; format: cell-based
Sequence of Epidermal growth factor receptor (Homo sapiens, UniProt P00533) (P00533 whole entry): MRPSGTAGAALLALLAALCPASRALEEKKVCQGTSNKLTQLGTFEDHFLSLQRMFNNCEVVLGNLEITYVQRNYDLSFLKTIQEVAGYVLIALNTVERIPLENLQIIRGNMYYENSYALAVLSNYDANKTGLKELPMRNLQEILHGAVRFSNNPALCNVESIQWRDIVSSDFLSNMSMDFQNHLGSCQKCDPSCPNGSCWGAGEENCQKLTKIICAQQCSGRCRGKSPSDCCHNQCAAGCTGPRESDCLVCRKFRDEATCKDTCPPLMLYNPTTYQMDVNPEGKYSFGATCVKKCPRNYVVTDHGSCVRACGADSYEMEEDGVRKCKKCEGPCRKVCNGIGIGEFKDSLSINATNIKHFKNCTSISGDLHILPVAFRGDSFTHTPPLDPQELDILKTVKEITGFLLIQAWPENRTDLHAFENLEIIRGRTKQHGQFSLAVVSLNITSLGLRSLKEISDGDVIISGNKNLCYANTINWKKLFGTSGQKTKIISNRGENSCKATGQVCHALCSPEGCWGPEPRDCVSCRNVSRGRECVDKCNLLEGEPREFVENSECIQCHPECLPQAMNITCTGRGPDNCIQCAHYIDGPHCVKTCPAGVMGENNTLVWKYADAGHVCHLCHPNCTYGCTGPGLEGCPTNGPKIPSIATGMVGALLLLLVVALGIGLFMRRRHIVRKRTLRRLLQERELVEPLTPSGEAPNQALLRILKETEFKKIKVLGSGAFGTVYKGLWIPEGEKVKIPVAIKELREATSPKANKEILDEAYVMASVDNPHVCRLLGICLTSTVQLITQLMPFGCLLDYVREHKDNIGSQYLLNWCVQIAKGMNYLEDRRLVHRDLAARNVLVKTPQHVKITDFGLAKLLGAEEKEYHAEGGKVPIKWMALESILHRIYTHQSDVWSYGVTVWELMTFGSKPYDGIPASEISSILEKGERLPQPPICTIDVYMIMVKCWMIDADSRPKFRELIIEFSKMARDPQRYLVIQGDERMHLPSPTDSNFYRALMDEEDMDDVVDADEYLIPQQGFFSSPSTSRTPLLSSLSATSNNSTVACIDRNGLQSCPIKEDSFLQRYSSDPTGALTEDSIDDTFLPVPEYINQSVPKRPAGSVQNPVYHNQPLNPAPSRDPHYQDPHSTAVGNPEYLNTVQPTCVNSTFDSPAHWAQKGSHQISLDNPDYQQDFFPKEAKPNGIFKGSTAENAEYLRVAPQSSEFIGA

[2] = AUC in balb/c mouse at 20 mg/kg, po by liquid chromatography-tandem mass spectrometry; format: ADME, organism-based; details: in vivo
Summary of the method: (§1)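 Rodent PK in male balb/c mice and male Wistar rats; plasma drug levels by LC-MS/MS. Mouse oral dosing at 20 mg/kg, with compounds given as a 0.5% methylcellulose/0.5% Tween 80 suspension or as solutions (PEG300/D5W, or ethanol/PEG300 with Solutol or D5W), depending on compound.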

[3] = Drug metabolism in human liver microsomes assessed as oxidation at acrylate groups; format: ADME
[4] = Drug metabolism in rat liver microsomes assessed as oxidation at 7-methyl groups; format: ADME
[5] = molecular target: Epidermal growth factor receptor (Homo sapiens, UniProt P00533, L858R); assay: Inhibition of EGFR L858R mutant phosphorylation in human patient derived H3255 cells incubated for 3 hrs by ELISA method; format: cell-based
Sequence of Epidermal growth factor receptor (Homo sapiens, UniProt P00533, L858R) (P00533 25-1210 L858R limits assumed): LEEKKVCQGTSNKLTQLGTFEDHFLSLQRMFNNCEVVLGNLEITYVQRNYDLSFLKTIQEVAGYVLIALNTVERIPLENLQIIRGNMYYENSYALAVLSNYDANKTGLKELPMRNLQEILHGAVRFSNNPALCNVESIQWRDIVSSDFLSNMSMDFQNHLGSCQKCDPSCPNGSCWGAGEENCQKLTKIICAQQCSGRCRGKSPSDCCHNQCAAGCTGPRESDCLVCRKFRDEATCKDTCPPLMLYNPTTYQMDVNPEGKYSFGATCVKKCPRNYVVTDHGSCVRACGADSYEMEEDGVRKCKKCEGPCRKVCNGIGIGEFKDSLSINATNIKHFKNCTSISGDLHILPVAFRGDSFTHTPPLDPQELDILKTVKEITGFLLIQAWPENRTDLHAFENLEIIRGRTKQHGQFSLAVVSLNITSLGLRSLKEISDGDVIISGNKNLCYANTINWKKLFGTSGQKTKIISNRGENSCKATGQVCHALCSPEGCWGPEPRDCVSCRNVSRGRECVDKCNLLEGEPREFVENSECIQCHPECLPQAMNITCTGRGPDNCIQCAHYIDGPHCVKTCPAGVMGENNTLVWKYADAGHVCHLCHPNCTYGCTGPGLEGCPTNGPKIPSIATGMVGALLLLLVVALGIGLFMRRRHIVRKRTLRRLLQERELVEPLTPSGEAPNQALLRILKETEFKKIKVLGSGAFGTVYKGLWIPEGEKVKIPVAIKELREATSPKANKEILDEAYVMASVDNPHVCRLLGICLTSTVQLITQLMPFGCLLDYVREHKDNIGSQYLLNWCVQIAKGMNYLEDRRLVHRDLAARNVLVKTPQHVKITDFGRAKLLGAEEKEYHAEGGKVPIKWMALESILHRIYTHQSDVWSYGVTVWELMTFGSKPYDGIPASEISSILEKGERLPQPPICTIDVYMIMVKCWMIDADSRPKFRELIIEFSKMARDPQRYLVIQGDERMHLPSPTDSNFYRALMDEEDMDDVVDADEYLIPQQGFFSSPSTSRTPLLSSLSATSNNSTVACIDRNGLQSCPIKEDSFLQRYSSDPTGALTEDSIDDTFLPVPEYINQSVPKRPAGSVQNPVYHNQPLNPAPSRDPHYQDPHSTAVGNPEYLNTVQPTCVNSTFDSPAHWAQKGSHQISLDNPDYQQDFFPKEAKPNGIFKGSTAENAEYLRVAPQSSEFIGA

[6] = molecular target: Epidermal growth factor receptor (Homo sapiens, UniProt P00533, L858R/T790M); assay: Inhibition of EGFR L858R/T790M mutant phosphorylation in human patient derived H1975 cells incubated for 3 hrs by ELISA method; format: cell-based
Sequence of Epidermal growth factor receptor (Homo sapiens, UniProt P00533, L858R/T790M) (P00533 25-1210 T790M/L858R limits assumed): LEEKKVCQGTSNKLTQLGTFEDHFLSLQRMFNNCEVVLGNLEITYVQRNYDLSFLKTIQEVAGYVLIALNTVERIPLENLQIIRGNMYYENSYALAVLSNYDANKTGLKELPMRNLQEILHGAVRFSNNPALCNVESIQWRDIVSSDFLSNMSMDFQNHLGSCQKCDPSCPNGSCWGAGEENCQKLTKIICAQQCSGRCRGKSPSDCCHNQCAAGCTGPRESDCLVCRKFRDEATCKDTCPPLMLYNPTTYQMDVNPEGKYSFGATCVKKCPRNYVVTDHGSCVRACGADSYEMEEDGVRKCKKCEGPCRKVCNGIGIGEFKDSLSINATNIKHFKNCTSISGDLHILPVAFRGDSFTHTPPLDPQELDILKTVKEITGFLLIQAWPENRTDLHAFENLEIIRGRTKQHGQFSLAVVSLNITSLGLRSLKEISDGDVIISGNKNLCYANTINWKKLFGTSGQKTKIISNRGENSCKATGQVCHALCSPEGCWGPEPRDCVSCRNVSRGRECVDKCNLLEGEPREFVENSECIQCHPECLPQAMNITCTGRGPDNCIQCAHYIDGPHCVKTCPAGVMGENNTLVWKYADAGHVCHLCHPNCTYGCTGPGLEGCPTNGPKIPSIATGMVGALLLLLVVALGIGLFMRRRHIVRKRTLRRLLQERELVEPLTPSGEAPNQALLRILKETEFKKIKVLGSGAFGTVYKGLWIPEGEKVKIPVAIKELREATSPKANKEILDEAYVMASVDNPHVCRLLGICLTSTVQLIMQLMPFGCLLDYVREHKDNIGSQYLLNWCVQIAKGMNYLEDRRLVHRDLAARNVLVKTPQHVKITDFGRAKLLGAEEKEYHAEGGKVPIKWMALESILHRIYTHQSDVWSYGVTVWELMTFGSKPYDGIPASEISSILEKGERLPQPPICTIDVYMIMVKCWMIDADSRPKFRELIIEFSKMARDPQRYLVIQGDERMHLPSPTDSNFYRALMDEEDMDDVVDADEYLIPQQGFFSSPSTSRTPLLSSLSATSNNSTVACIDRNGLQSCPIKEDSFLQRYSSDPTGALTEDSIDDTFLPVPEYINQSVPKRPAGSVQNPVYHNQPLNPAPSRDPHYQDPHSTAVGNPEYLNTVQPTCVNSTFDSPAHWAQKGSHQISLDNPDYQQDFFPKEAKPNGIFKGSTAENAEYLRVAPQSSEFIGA

[7] = Oral bioavailability in balb/c mouse at 20 mg/kg by liquid chromatography-tandem mass spectrometry; format: ADME, organism-based; details: in vivo; summary of the method: as §1
[8] = molecular target: Cytochrome P450 2D6 (Homo sapiens, UniProt P10635); assay: Inhibition of CYP2D6 (unknown origin); format: ADME
Sequence of Cytochrome P450 2D6 (P10635 whole entry): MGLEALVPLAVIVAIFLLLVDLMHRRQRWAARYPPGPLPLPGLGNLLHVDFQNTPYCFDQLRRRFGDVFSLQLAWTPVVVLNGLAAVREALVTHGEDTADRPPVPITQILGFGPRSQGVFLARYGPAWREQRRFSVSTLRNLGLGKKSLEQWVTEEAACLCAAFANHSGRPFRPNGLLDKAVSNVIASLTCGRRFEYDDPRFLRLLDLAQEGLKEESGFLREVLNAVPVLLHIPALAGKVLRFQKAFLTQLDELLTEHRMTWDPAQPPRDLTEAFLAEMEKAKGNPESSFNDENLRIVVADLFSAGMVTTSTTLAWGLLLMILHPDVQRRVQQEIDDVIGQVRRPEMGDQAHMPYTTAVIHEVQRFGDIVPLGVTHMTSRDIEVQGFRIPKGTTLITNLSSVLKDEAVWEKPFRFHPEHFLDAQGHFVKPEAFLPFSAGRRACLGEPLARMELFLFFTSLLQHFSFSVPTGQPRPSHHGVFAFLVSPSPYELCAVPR

[9] = Drug metabolism in human liver microsomes assessed as oxidation at 7-methyl groups; format: ADME
[10] = Drug metabolism in mouse liver microsomes assessed as oxidation at 7-methyl groups; format: ADME
[11] = Drug metabolism in rat liver microsomes assessed as oxidation at acrylate groups; format: ADME
[12] = Intrinsic clearance in mouse liver microsomes; format: ADME; details: read-out: CLH
[13] = Inhibition of EGFR E746 to A750 deletion mutant phosphorylation in human patient derived HCC827 cells incubated for 3 hrs by ELISA method; format: cell-based; details: HCC827, 3 h
Summary of the method: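 HCC827 cells plated at 7500/well in 5% FBS/RPMI and left overnight at 37 °C. Then 3 h with a 12-point compound dilution series, no EGF stimulation. Lysed in Triton/protease/phosphatase-inhibitor buffer. Phospho-EGFR (Y1173) read by sandwich ELISA: anti-EGFR capture, anti-phospho-EGFR, anti-rabbit-HRP, chemiluminescence. IC50 from at least duplicates.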

[14] = Aqueous solubility of the compound at pH 6.8; format: physicochemical
[15] = molecular target: Cytochrome P450 2C9 (Homo sapiens, UniProt P11712); assay: Inhibition of CYP2C9 (unknown origin); format: ADME
Sequence of Cytochrome P450 2C9 (P11712 whole entry): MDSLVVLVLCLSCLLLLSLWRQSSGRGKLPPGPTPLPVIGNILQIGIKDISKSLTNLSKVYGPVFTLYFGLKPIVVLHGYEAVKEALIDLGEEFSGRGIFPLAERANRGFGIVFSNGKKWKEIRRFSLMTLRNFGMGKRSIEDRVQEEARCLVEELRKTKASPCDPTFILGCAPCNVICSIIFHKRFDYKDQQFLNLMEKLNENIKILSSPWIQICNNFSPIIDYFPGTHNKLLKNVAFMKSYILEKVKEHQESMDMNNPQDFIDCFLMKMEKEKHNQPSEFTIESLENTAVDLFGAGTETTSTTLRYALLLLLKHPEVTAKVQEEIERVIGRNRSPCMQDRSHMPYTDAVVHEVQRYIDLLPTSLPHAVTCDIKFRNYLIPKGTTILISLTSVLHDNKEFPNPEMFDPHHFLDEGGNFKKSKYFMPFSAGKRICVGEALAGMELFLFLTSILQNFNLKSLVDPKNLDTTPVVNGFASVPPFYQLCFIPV

[16] = Intrinsic clearance in human liver microsomes; format: ADME; details: read-out: CLH
[17] = molecular target: Cytochrome P450 3A4 (Homo sapiens, UniProt P08684); assay: Inhibition of CYP3A4 (unknown origin); format: ADME
Sequence of Cytochrome P450 3A4 (P08684 whole entry): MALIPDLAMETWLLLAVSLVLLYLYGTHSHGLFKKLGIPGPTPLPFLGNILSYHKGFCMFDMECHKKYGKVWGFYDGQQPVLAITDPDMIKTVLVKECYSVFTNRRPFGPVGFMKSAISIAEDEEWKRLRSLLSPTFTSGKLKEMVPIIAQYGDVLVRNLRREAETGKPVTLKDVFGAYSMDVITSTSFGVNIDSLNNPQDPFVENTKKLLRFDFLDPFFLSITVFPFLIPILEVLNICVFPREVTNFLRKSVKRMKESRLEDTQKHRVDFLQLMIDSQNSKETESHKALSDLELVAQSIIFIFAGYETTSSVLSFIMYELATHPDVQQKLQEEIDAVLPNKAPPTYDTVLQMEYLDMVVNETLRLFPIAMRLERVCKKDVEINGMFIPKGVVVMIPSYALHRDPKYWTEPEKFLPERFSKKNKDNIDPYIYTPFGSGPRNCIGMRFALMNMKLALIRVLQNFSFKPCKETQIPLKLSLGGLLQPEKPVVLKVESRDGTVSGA

[18] = Clearance in balb/c mouse at 5 mg/kg, iv by liquid chromatography-tandem mass spectrometry; format: ADME, organism-based; details: in vivo; summary of the method: as §1
[19] = Glutathione reactivity assessed as GSH adduct formation incubated for 1 hr using 10 mM glutathione
Summary of the method: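 Compound incubated 1 h with 10 mM glutathione; GSH adduct formation measured.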

[20] = Drug metabolism in mouse liver microsomes assessed as oxidation at acrylate groups; format: ADME
[21] = Mean residence time in dog at 1 mg/kg, iv by liquid chromatography-tandem mass spectrometry; format: ADME, organism-based, Canis lupus familiaris; details: in vivo
[22] = Cmax in dog at 10 mg/kg, po by liquid chromatography-tandem mass spectrometry; format: ADME, organism-based, Canis lupus familiaris; parameters: dose 10 mg/kg, route oral; details: in vivo
[23] = AUC in dog at 1 mg/kg, iv by liquid chromatography-tandem mass spectrometry; format: ADME, organism-based, Canis lupus familiaris; details: in vivo
[24] = Volume of distribution at steady state in dog at 1 mg/kg, iv by liquid chromatography-tandem mass spectrometry; format: ADME, organism-based, Canis lupus familiaris; details: in vivo, read-out: Vdss
[25] = Clearance in dog at 1 mg/kg, iv by liquid chromatography-tandem mass spectrometry; format: ADME, organism-based, Canis lupus familiaris; details: in vivo
[26] = Oral bioavailability in dog at 10 mg/kg by liquid chromatography-tandem mass spectrometry; format: ADME, organism-based, Canis lupus familiaris; details: in vivo
[27] = Tmax in dog at 10 mg/kg, po by liquid chromatography-tandem mass spectrometry; format: ADME, organism-based, Canis lupus familiaris; details: in vivo
[28] = AUC in dog at 10 mg/kg, po by liquid chromatography-tandem mass spectrometry; format: ADME, organism-based, Canis lupus familiaris; details: in vivo

C=CC(=O)N1CCCC[C@@H](n2c(NC(=O)c3cccc(C(F)(F)F)c3)nc3cccc(C)c32)C1
IC50 [1]: 250 nM
AUC [2]: 0.808 µM·h
Drug metabolism [3]: Metabolite_Detected
Drug metabolism [4]: Metabolite_Detected
IC50 [5]: 14.8 nM
IC50 [6]: 1.39 nM
bioavailability [7]: 6%
IC50 [8]: > 25000 nM
Drug metabolism [9]: Metabolite_Detected
Drug metabolism [10]: Metabolite_Detected
Drug metabolism [11]: Metabolite_Detected
microsomal CLint [12]: 245 µL/min/mg
IC50 [13]: 3.93 nM
solubility [14]: < 2 µM
IC50 [15]: 3400 nM
microsomal CLint [16]: 83 µL/min/mg
IC50 [17]: 3500 nM
clearance [18]: 54 mL/min/kg
Drug metabolism [19]: < 5%
Drug metabolism [20]: Metabolite_Detected

Cc1cc(C(=O)Nc2nc3cccc(Cl)c3n2[C@@H]2CCCCN(C(=O)/C=C/CN(C)C)C2)ccn1.Cl
MRT [21]: 13.8 h
Cmax [22]: 435 nM
AUC [23]: 0.783 µM·h
Vd [24]: 35.2 L/kg
clearance [25]: 43.7 mL/min/kg
bioavailability [26]: 67%
Tmax [27]: 2.3 h
AUC [28]: 5.23 µM·h
